From ChEMBL document CHEMBL4513216, “Probing the Open Global Health Chemical Diversity Library for Multistage-Active Starting Points for Next-Generation Antimalarials” (ACS Infect Dis, 2020)

Test: Toxicity liver stage against HepG2, at 10uM
Type: cell-based
Parameters: test concentration 10 uM, cell line HepG2-A16-CD81EGFP
Conditions: human, HepG2-A16-CD81EGFP cells; read-out: INHIBITION
Outline: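 Uninfected HepG2-A16-CD81EGFP cells, 3 × 10^3 per well, 1536-well, plated on prespotted compound at 10 μM final, parasite-free screening media added to match infected plates; puromycin 10 μM positive, DMSO 0.5% negative; run in parallel with 48 h PbLuc assay at 37 °C, 5% CO2; viability by CellTiter-Glo luminescence, normalized to controls.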

Structure (SMILES) | cytotoxicity at 10 µM
CCOc1ccc(CC(CNC(=O)c2ccco2)C(N)=O)cc1 (centres undefined) | 8.26%
O=C(CO)N1CCN(S(=O)(=O)CCCF)CC1 | -0.655%
Cc1c(CCC(=O)Nc2ccc(Br)cn2)cnn1C | -6.14%
O=C(NCc1cccnc1N1CCc2ccccc2C1)c1cc(=O)[nH][nH]1 | 6.99%
Cc1nn(C)c(N2CCOCC2)c1CNCc1ccc(CO)c(F)c1 | -14.5%
CO[C@@H](C(=O)NC1CCOCC1)c1ccccc1 | -2.43%
CN(CCc1ccccc1)c1cnn(CC(=O)N2CCSCC2)c(=O)c1 | -8.74%
Cn1cnc2c1CCN(Cc1cccc(C(N)=O)c1)C2 | -16.8%
Cn1cccc1C(=O)N1C[C@@H]2COC[C@]2(CNS(C)(=O)=O)C1 | 4.38%
O=C(NCCn1ccnc1)c1cccc(Br)c1 | 9.3%
O=C(c1cnc(NCc2sccc2Br)c(Cl)c1)N1CCCCC1 | 6.36%
CCC1=N[C@@]2(CC[C@@H]3CN(C(=O)Nc4ccc(F)cc4)C[C@@H]32)C(=O)N1 | -24%
Cc1ccc2c(n1)N(CCN(C)C)CCN(C(=O)N1CCOCC1)C2 | -73.1%
O=C(O)C1(Cc2ccccc2F)CCCN(c2ncnc3[nH]ccc23)C1 (centres undefined) | -0.44%
CN(C)c1ncc(I)c(C2CCCCN2S(C)(=O)=O)n1 (centres undefined) | 5.09%
COc1ccc(C(=O)NCCN(C)C)c(I)c1 | -1.93%
OC(CN1CCN(CC(F)F)CC1)c1ccc(Br)cc1 (centres undefined) | -9.88%
CCc1c(C(=O)N2CCC3(CCCN(CCO)C3=O)C2)csc1C (centres undefined) | -128%
CN(C(=O)c1cnc(N2CCOCC2)nc1)C1Cc2ccccc2C1 | -3.97%
CN(c1ccc(CNc2ccc(Cl)cn2)cc1)S(C)(=O)=O | 5.03%
COc1cc(NC(=O)N2CCCC2c2nncn2C)ccc1Br (centres undefined) | 5.67%
Cc1c(C(=O)N2CCS(=O)(=O)CC2)nnn1-c1ccc2ncccc2c1 | -5.82%
COc1ccc(CCC(=O)NC2CCC(O)CC2)cc1OC (centres undefined) | -5.26%
CC(C)CC(=O)NC1CC2(CCN(CCF)CC2)Oc2ccccc21 (centres undefined) | 1.08%
O=C(NCc1ccccn1)[C@]12COC[C@H]1CN(C1CCC1)C2 | -6.82%
Cc1ccc(NC(=O)c2ccc(=O)n(CC(=O)NC3CCCC3)n2)cc1 | -3.63%
CCc1ccc(CNC2(c3ccc(F)cc3)CCOCC2)o1 | 4.68%

Structure (SMILES) | cytotoxicity at 10 µM
CN(Cc1nccn1CC(F)(F)F)C(=O)c1ccc(F)cc1F | 3.3%
Cc1n[nH]c(=O)c2c(NC(=O)CN3CCOC(C)C3)oc(C)c12 (centres undefined) | -0.524%
Cc1ccc(Oc2ncccc2C(=O)O)c(C)c1 | 2.4%
Nc1ccnc(-c2cc(NC3CCNCC3)nc3[nH]ccc23)c1 | 3.18%
CC1CN(C(=O)c2ccnc(-n3cncn3)c2)c2ccccc2S1 (centres undefined) | -5.69%
COc1ccnc(N2CCN(C(=O)CCc3nccs3)CC2)n1 | -8.97%
Cc1nc(CN2C[C@@H]3CN(C(=O)c4cnccn4)C[C@@H]3C2=O)cs1 | -74.5%
Cc1ccc(C(=O)N2CCC3(CCCN(c4ccc(C)nn4)C3)C2)cn1 (centres undefined) | -112%
O=C(NCC1(O)CCOCC1)c1ccn(-c2ccccc2F)n1 | -0.636%
Cc1nc(CNC(=O)NC(C)c2ccc3c(c2)OCCCO3)cs1 (centres undefined) | -0.535%
Cn1nc(COc2cccnc2)c2c1CCN(Cc1ccco1)C2 | -5.57%
Cc1nc(CN2CCCC(CCc3ccccc3C(F)(F)F)C2)co1 (centres undefined) | 0.663%
COc1ccc(CN2CCOC[C@H](OCC(=O)N(C)C)C2)cc1 | 0.552%
CC(CO)CNC(=O)c1cc2cccc(F)c2o1 (centres undefined) | 8.13%
Cc1[nH]c2ccccc2c1-c1ccnc(NCCN2CCCCC2)n1 | -1.36%
Cc1nccn1-c1cncc(C2CCCN2Cc2ccccc2)n1 (centres undefined) | -8.52%
COC(=O)c1ccc(C(=O)NS(=O)(=O)c2cncc(Br)c2)cc1 | 9.95%
CNS(=O)(=O)c1ccccc1N1CCN(C(C)C(=O)OC)CC1 (centres undefined) | 0.375%
CC(=O)N1C[C@H](NS(=O)(=O)N2CCCC2)[C@@H](c2ccc(C)o2)C1 | -1.91%
CCN(C)CC(=O)N1CCc2nc(NC)nc(C(=O)N3CCCC3)c2C1 | -120%
Cc1nnc(CN2CCN(Cc3nccn3C)CC2)n1C | -2.4%
O=S(=O)(c1cnccc1N1CCN(CCO)CC1)N1CCOCC1 | -8.49%
Cc1cc(CN(C)C(=O)c2ccc(Cl)c(S(C)(=O)=O)c2)no1 | -2.77%
COc1ccc(Cc2ncc3c(n2)CN(C(=O)CCO)C3)cc1 | 2.37%
Cc1nnc([C@@H]2CC[C@@H]3[C@@H](CCN3S(=O)(=O)C3CC3)O2)o1 | -77%
O=C(c1ccncc1F)N1CCCC1c1nc(-c2ccccc2)n[nH]1 (centres undefined) | 1.34%
Cc1nn(C)c2nc(N(Cc3cnn(C)c3)C3CCCCC3)sc12 | -1.24%
